Active and inactive are the calls of the source. No cut-off for these calls is given here.
How the values were obtained:
[1] = Cell cycle arrest in human CL1-0 cells assessed as accumulation at S phase after 2 hrs by flow cytometry; type: functional, cell-based
Outline: (§1)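 CL1-0 cells seeded at 2×10^5 per 60 mm dish, incubated 24 h, then exposed to various drug concentrations for 2, 6, 12, 16 or 24 h. Harvested cells fixed in cold 70% ethanol at 4 °C for 16 h, treated with RNase A (20 µg/mL, 37 °C, 30 min), stained with propidium iodide (50 µg/mL, 4 °C, 30 min), analysed at once by flow cytometry for phase distribution.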

[2] = Cell cycle arrest in human CL1-0 cells assessed as accumulation at G2/M phase after 6 hrs by flow cytometry; type: functional, cell-based; outline: as §1
[3] = system: CL1-0; assay: Cytotoxicity against human CL1-0 cells assessed as disruption of cell morphology after 48 hrs; type: functional, cell-based
[4] = system: CL1-0; assay: Effect on p21 protein expression in human CL1-0 cells at 0.5 ug/mL after 24 hrs by Western blot; type: functional, cell-based
Outline: (§2)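 CL1-0 cells exposed to rising concentrations for 24 h, or to 0.5 µg/mL over a time course; 50 µg lysate resolved by 10% SDS-PAGE, blotted, probed with cyclin/CDK-inhibitor antibodies in TBS-Tween/5% milk, HRP secondary, chemiluminescent film detection.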

[5] = Cell cycle arrest in human CL1-0 cells assessed as accumulation at G2/M phase after 12 hrs by flow cytometry; type: functional, cell-based; outline: as §1
[6] = Cell cycle arrest in human CL1-0 cells assessed as accumulation at G0/G1 phase after 16 hrs by flow cytometry; type: functional, cell-based; outline: as §1
[7] = system: CL1-0; assay: Effect on cyclin E protein expression in human CL1-0 cells at 0.5 ug/mL after 24 hrs by Western blot; type: functional, cell-based; outline: as §2
[8] = Cell cycle arrest in human CL1-0 cells assessed as accumulation at S phase after 16 hrs by flow cytometry; type: functional, cell-based; outline: as §1
[9] = molecular target: T1, Inhibitor of nuclear factor kappa-B kinase subunit beta (Homo sapiens) (UniProt O14920); assay: Effect on IKK-beta activity in TNF-alpha-stimulated human CL1-0 cells by Western blot; type: cell-based
T1 sequence (whole entry): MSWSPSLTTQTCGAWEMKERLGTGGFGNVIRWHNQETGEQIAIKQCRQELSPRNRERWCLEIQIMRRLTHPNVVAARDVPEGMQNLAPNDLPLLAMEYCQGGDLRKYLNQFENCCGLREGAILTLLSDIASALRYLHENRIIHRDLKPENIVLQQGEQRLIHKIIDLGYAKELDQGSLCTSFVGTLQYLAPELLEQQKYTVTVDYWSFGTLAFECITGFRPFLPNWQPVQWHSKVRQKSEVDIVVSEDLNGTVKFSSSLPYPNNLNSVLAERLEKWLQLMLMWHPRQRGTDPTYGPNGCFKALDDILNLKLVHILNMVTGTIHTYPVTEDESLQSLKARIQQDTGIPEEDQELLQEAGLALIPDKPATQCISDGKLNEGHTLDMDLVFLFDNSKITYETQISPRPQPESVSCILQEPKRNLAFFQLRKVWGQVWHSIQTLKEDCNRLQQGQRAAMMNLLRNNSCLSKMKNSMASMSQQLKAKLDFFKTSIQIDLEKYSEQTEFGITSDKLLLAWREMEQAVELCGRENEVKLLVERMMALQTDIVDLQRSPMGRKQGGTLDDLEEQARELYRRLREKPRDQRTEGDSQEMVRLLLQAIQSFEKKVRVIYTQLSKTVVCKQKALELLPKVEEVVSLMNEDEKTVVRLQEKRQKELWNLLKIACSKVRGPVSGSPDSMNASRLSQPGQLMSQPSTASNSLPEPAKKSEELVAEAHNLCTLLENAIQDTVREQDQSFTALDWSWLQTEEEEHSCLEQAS
Outline: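 CL1-0 cells serum-starved overnight, pretreated with various drug concentrations, then stimulated with TNF-α for 4 h. Lysates (50 µg) resolved by 10% SDS-PAGE, blotted, probed with specific antibodies in TBS pH 7.5/0.05% Tween 20/5% milk, HRP secondaries, chemiluminescent film detection; a representative blot shown.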

[10] = system: CL1-0; assay: Effect on p27 protein expression in human CL1-0 cells at 0.5 ug/mL after 24 hrs by Western blot; type: functional, cell-based; outline: as §2
[11] = system: CL1-0; assay: Induction of cyclin B1 protein accumulation in human CL1-0 cells at 0.5 ug/mL after 24 hrs by Western blot; type: functional, cell-based; outline: as §2
[12] = system: A549; assay: Decrease in […] binding affinity to NF-kappaB response element on COX2 promoter in human A549 cells at >0.25 ug/mL by chromatin immunoprecipitation assay; type: functional, cell-based
Outline: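 A549 cells, untreated or treated with drug plus TNF-α for 4 h, cross-linked with 1% formaldehyde (quenched with 0.125 M glycine), lysed, sonicated 12 W for 45 s, immunoprecipitated overnight at 4 °C with anti-RelA, anti-p50 or anti-RelB, collected on protein A/G beads. Cross-links reversed at 65 °C overnight; COX-2 promoter (nt -359 to +106) PCR-amplified 35 cycles, 2% agarose gel, input chromatin as control.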

[13] = Cell cycle arrest in human CL1-0 cells assessed as accumulation at G0/G1 phase after 12 hrs by flow cytometry; type: functional, cell-based; outline: as §1
[14] = system: CL1-0; assay: Suppression of colony formation of human CL1-0 cells assessed as reduction of cell colonies after 10 to 14 days; type: functional, cell-based
[15] = Cell cycle arrest in human CL1-0 cells assessed as accumulation at S phase after 12 hrs by flow cytometry; type: functional, cell-based; outline: as §1
[16] = molecular target: RAC-alpha serine/threonine-protein kinase (Homo sapiens) (UniProt P31749); assay: Inhibition of AKT phosphorylation in human CL1-0 cells by Western blot; type: cell-based
RAC-alpha serine/threonine-protein kinase (Homo sapiens), sequence (P31749 whole entry): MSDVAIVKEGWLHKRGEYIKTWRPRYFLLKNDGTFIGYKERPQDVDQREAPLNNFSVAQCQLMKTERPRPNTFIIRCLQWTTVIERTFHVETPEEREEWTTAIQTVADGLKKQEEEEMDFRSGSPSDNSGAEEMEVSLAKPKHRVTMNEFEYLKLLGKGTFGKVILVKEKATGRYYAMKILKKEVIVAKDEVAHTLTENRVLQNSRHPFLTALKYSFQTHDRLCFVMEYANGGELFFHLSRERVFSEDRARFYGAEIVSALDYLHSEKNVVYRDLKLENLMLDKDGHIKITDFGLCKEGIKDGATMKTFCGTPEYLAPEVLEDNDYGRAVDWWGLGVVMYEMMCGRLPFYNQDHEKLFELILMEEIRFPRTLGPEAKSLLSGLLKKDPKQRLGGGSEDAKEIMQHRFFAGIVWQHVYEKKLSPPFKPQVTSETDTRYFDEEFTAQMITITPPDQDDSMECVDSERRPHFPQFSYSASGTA
Outline: (§3)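 Western blot of CL1-0 cells after 24 h at increasing concentrations; probed for p-Akt, Akt and IκB; 50 µg lysate on 10% SDS-PAGE, HRP secondary, chemiluminescence on film.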

[17] = system: CL1-0; assay: Increase in IkappaB protein level in human CL1-0 cells by Western blot; type: functional, cell-based; outline: as §3
[18] = Cell cycle arrest in human CL1-0 cells assessed as accumulation at G2/M phase after 24 hrs by flow cytometry; type: functional, cell-based; outline: as §1
[19] = Cell cycle arrest in human CL1-0 cells assessed as accumulation at S phase after 6 hrs by flow cytometry; type: functional, cell-based; outline: as §1
[20] = Cell cycle arrest in human CL1-0 cells assessed as increase in accumulation at G2/M phase by flow cytometry; type: functional, cell-based; conditions: TDE = time-dependent effect; outline: as §1
[21] = system: CL1-0; assay: Induction of apoptosis in human CL1-0 cells assessed as PARP1 cleavage by Western blot; type: functional, cell-based
[22] = system: CL1-0; assay: Induction of cyclin D1 protein accumulation in human CL1-0 cells at 0.5 ug/mL after 24 hrs by Western blot; type: functional, cell-based; outline: as §2
[23] = system: CL1-0; assay: Inhibition of TNF-alpha-induced NF-kappaB transcriptional in human CL1-0 cells by luciferase reporter gene assay; type: cell-based
Outline: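 CL1-0 cells transiently co-transfected with pNF-κB-Luc (0.2 µg) and pSV-β-galactosidase (1 µg) via lipofectamine; after 20 h switched to serum-free medium, pretreated 1 h, then stimulated with TNF-α for 4 h; luciferase normalized to β-galactosidase; n=3 independent transfections, mean ± SD.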

[24] = Cell cycle arrest in human CL1-0 cells assessed as accumulation at G0/G1 phase after 24 hrs by flow cytometry; type: functional, cell-based; outline: as §1
[25] = system: CL1-0; assay: Effect on cyclin A protein expression in human CL1-0 cells at 0.5 ug/mL after 24 hrs by Western blot; type: functional, cell-based; outline: as §2

In the case of COc1ccc2c(CN3CCC(CO)CC3)cc3cc4c(cc3c2c1)OCO4, the Activity [1] is reported as 15.1%, the Activity [2] is reported as 24.3% and the Activity [3] is reported as “Active”. The Activity [4] was “inactive”, the Activity [5] was 27% and the Activity [6] was 20.4%. The Activity [7] was “inactive”, the Activity [8] was 34.1% and the Activity [9] was “inactive”. The Activity [10] was “inactive”, the Activity [11] was “Active” and the Activity [12] was “Active”. For the same compound, the Activity [13] was 41.7%, the Activity [14] was “Dose-dependent effect” and the Activity [15] was 23.9%. For the same compound, the Activity [16] was “Dose-dependent effect”, the Activity [17] was “Dose-dependent effect” and the Activity [18] was 20.9%. For the same compound, the Activity [19] was 15.8%, the Activity [20] was “tde” and the Activity [21] was “Active”. The Activity [22] was “Active”, the Activity [23] was “Dose-dependent effect” and the Activity [24] was 16.6%. The Activity [25] was “inactive”.

Reference: ChEMBL document CHEMBL1153963, “Phenanthrene-based tylophorine-1 (PBT-1) inhibits lung cancer cell growth through the Akt and NF-kappaB pathways” (J Med Chem, 2009)
